PAFAH2 inh: PAFAH2 (human) inhibition; Q99487; recombinant PAFAH2, FP-rhodamine activity probe, fluorescence polarization; inhibition, % at 3.39 µM; 340,000 tested, 0.99% active; AID 492956;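 active = inhibition above the mean over all tested compounds plus 3 SD, cut at about 30% in these data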;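 also: inhibitors block probe labeling of enzyme so polarization drops; 0% = enzyme with DMSO and 100% = wells lacking PAFAH2 protein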
PAFAH1B3 inh: PAFAH1B3 (human) inhibition; recombinant PAFAH1B3, FP-rhodamine probe, fluorescence polarization; AID 492972; Q15102; inhibition, % at 3.39 µM; 340,000 tested, 0.28% active;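 active = inhibition above the screen-wide average of all tested compounds plus 3 SD, cut at about 25% in these data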;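 also: 0% = enzyme with DMSO only and 100% = wells lacking PAFAH1B3 protein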
Target sequence (Q15102 whole entry, looked up): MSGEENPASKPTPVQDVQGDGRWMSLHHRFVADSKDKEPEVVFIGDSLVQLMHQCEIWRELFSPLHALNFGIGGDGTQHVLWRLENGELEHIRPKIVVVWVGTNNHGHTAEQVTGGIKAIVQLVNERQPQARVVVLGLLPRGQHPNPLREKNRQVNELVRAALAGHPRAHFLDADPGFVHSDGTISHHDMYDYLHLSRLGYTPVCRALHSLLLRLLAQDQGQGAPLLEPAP
VIM-2 inh: blocks Pseudomonas aeruginosa VIM-2 metallo-beta-lactamase. purified VIM-2, nitrocefin hydrolysis, epi-absorbance fluorescence. inhibition, % at 5.6 µM. 290,000 tested, 0.89% active. AID 1527;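 active = inhibition above the mean of all tested compounds plus 3 SD, cutoff set per screening run, cut at about 7.5% in these data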;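 also: red hydrolysis product quenches plate fluorescence so inhibitors raise well fluorescence; 0% = enzyme with DMSO and 100% = DMSO without enzyme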
IMP-1 inh-1: blocks Pseudomonas aeruginosa IMP-1 metallo-beta-lactamase; purified IMP-1, nitrocefin hydrolysis, epi-absorbance fluorescence; inhibition, % at 5.6 µM; 290,000 tested, 0.45% active; AID 1556;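 active = inhibition above the mean plus 3 SD of all compounds in the same screening run, cut at about 4.5% in these data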;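 also: 0% = IMP-1 with DMSO and 100% = DMSO wells lacking enzyme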
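System: purified IMP-1 / Input: IMP-1 dispensed at 0.2 nM / Medium: 50 mM HEPES pH 7.1, 50 µM ZnSO4, 0.05% Brij 35 / Timing: 15 min enzyme–compound preincubation, then 25 min nitrocefin reaction, 25 °C / Technique: plate fluorescence quenching by hydrolysis product, ex 480/em 530 nm / Repeats: singlicate testing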
pPAFAH inh: inhibitors of human plasma PAF acetylhydrolase (pPAFAH) | Q13093 | recombinant pPAFAH, FP-rhodamine probe fluorescence polarization | inhibition, % at 3.39 µM | 330,000 tested, 1.5% active | AID 463082;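 active = inhibition above the mean inhibition across the screen plus 3 SD, cut at about 25% in these data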;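 also: inhibitors block binding of the rhodamine activity-based probe so polarization drops; 0% = enzyme with DMSO and 100% = wells lacking pPAFAH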
PAFAH1B2 FP inh: PAFAH1B2 (human) inhibition; P68402; recombinant PAFAH1B2, FP-rhodamine activity probe, fluorescence polarization; 340,000 tested, 1.2% active; inhibition, % at 3.39 µM; AID 492953;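 active = inhibition above the mean of all tested compounds plus 3 SD, cut at about 24% in these data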;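 also: 0% = enzyme with DMSO and 100% = wells lacking PAFAH1B2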
Target sequence (P68402 whole entry, looked up): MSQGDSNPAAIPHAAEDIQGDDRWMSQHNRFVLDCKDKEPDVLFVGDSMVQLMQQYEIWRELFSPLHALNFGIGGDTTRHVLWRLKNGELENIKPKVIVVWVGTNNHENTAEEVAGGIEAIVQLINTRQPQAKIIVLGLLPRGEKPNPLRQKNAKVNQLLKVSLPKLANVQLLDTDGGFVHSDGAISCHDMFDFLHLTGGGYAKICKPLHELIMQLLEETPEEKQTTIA
IMP-1 inh-2: selectivity counter-screen for VIM-2 inhibitors: IMP-1 metallo-beta-lactamase inhibitors; AID 1856; purified IMP-1, nitrocefin hydrolysis, epi-absorbance fluorescence; shares compounds with VIM-2 inh; inhibition, % at 5.6 µM; 1,300 tested, under 10 active; call rule not given here;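 also: 0% = enzyme with vehicle and 100% = vehicle without enzyme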
VIM-2 FRET inh: inhibits VIM-2 in FRET assay to exclude epi-absorbance artifacts; shares compounds with VIM-2 inh; purified VIM-2, CCF2 FRET substrate hydrolysis; inhibition, % at 5.6 µM; 1,300 tested, 23% active; AID 1857;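 active = inhibition above the mean of all tested compounds plus 3 SD, cut at about 19% in these data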;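 also: 0% = VIM-2 plus DMSO and 100% = no enzyme wells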
TEM-1 inh: selectivity counter-screen for VIM-2 inhibitors: E. coli TEM-1 inhibitors; AID 1866; 1,300 tested, 3% active; inhibition, % at 5.6 µM; Purified TEM-1, nitrocefin hydrolysis, epi-absorbance fluorescence; shares compounds with VIM-2 inh;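 active = inhibition above that campaign's mean inhibition plus 3 SD, cut at about 0.46% in these data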;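 also: 0% = TEM-1 with DMSO and 100% = TEM-1 with 100 µM potassium clavulanate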
VIM-2 confirm 2: confirmation of P. aeruginosa VIM-2 metallo-beta-lactamase inhibitors; shares compounds with VIM-2 inh; purified VIM-2, nitrocefin hydrolysis, epi-absorbance; inhibition, % at 5.6 µM; 1,300 tested, 96% active; AID 2187;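 active = inhibition of the VIM-2 beta-lactamase enzyme above about 11% from the earlier first-round screen, limit read from the data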;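 also: 0% = VIM-2 with DMSO and 100% = buffer wells without enzyme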
* hit, by the source's call; nt = no result shown. Rows were chosen to be rich in hits. Some 3.6% of all compounds tested hit in one or more screens of this group.

SMILES	PAFAH2 inh	PAFAH1B3 inh	VIM-2 inh	IMP-1 inh-1	pPAFAH inh	PAFAH1B2 FP inh	IMP-1 inh-2	VIM-2 FRET inh	TEM-1 inh	VIM-2 confirm 2
O=C(CC1CC2CCC1C2)N1CCN(S(=O)(=O)c2ccccc2F)CC1 (configuration not stated)	8	5	nt	nt	2	4	nt	nt	nt	nt
COc1ccccc1-n1c(-c2ccco2)n[nH]c1=S	2	-5	22*	-1	2	4	-3	44*	-8	28*
CC(C)(C)c1ccc(-c2n[nH]c(=S)n2CCCN2CCOCC2)cc1	9	7	13*	-2	5	7	-4	33*	-8	22*
CC(C)Oc1ccc(Cn2c(-c3ccco3)n[nH]c2=S)cc1	4	-2	16*	-6	9	1	-3	45*	-10	27*
CCOC(=O)c1c(C)n(C)c2ccc(OCC(O)CN3CCCCCC3)cc12 (configuration not stated)	-1	7	7	-1	5	1	nt	nt	nt	nt
O=C1/C(=C/c2ccc(F)cc2)SC(=S)N1Nc1ncc(C(F)(F)F)cc1Cl	2	-6	0	-4	9	-4	nt	nt	nt	nt
CN(C)C(=O)c1ccc(Nc2nc(-c3cccs3)nc3ccccc23)cc1	-4	2	22*	-1	-9	7	-3	0	-7	25*
O=C1c2cccc(O)c2C(=O)c2c(O)cccc21	nt	nt	2	-2	14	nt	nt	nt	nt	nt
O=[N+]([O-])c1cc(CN2CCOCC2)c2cccnc2c1O	nt	nt	46*	-2	nt	nt	-4	4	-7	49*
Cn1c(=O)c2c(SCc3cccnc3)nc(C3CC3)nc2n(C)c1=O	1	-5	29*	-4	2	4	-3	-8	-4	49*
Cc1cc(-c2nn3c(-c4ccccc4)nnc3s2)c2ccccc2n1	14	-5	13*	-4	13	-1	-3	10	-4	35*
C/C(=N\NC(=S)NC(C)C)c1ccc(-n2ccnc2)cc1	0	2	77*	-2	-2	6	-2	-11	-7	86*
COC(=O)c1c(C(=O)OC)c2oc3ccccc3n2c1Cl	0	-9	14*	-3	2	-3	-2	2	-5	18*
C[C@@H](c1ccccc1)N1C[C@H]2CCCN2c2cc(Br)ccc2S1(=O)=O	-11	3	nt	nt	5	2	nt	nt	nt	nt
Cc1cc(C)cc(OCC(=O)OCC(=O)Nc2cc(S(=O)(=O)N3CCOCC3)ccc2C)c1	-1	6	nt	nt	12	-1	nt	nt	nt	nt
Cc1cc(Cl)n2c(nc3ccccc32)c1C#N	-1	5	20*	-3	nt	5	-3	-8	-7	34*
CC(=O)c1cccc(NS(=O)(=O)c2ccc3c(c2)N(C(C)=O)CCO3)c1	1	0	-2	-3	4	6	nt	nt	nt	nt
CCOC(=O)N1CCC(NC(=O)Cc2ccccc2)CC1	6	10	-2	-2	1	0	nt	nt	nt	nt
Cc1ccc(-c2nn(C)c(=O)c3ccccc23)cc1S(=O)(=O)NCCN(C)C	1	8	37*	-3	5	2	-4	-1	-6	51*
COc1ccc(S(=O)(=O)Nc2cccc(Cl)c2)cc1OC	4	7	-2	-1	10	5	nt	nt	nt	nt
O=C(Cn1[nH]c(=O)c2ccccc2c1=O)NC1CCN(Cc2ccccc2)CC1	-6	4	20*	-3	0	0	-3	-4	-4	36*
COc1ccc(-c2n[nH]c(=S)n2-c2ccc3c(c2)OCCO3)cc1OC	1	4	18*	-1	3	-4	-3	50*	-6	31*
NNc1nc(C(F)(F)F)nc2ccccc12	-2	-7	-3	-4	4	0	nt	nt	nt	nt
O=C(O)c1cc([N+](=O)[O-])ccc1Oc1ccccc1	5	3	nt	nt	nt	2	nt	nt	nt	nt

Assay outcomes from PubChem.
